Entries after “also recorded” stand apart in the source; their conditions may differ. Like-named read-outs stand apart in the source and are kept apart here.
Experiments:
Format in all cases: biochemical
[1] = target: T1, hGOAT (Homo sapiens, UniProt Q96T53); test: in vitro hGOAT octanoylation activity assay
T1 sequence (Q96T53 1-435): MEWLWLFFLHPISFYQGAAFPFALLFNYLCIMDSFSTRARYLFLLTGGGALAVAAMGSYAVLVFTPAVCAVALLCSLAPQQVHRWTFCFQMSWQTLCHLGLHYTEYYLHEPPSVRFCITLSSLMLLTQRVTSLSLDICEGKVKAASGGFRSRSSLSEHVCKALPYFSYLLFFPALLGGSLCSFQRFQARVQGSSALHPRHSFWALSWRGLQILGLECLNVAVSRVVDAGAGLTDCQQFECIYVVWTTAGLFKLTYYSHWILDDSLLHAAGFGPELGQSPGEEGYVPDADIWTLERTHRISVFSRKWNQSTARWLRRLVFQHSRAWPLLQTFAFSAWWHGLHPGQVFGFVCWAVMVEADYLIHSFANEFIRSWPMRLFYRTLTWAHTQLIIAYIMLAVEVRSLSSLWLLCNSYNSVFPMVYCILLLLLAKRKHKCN
Method in brief: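 hGOAT was expressed in Sf9 cell membrane fractions, homogenized by needle, and ~100 μg membrane protein was preincubated 30 min at room temperature with 1 μM MAFP and test compound or vehicle (DMSO or ethanol) in 50 mM HEPES pH 7.0. Reactions were started with 500 μM octanoyl-CoA and 1.5 μM acrylodan-labeled peptide, run 3 h at room temperature in the dark, acid/isopropanol-stopped, TCA-clarified and analysed by reverse-phase HPLC. Percent activity was taken as octanoylated/total peptide fluorescence relative to vehicle, from three independent determinations.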

[2] = target: T1, hGOAT; test: inhibitor reversibility; settings: pretreatment at 3 x IC50, 10-fold dilution
Method in brief: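 Undiluted homogenised Sf9 membrane containing hGOAT (~7 μg/μL protein) was preincubated 30 min at RT with 10 μM MAFP and inhibitor or vehicle (DMSO or ethanol). It was then diluted 10-fold into 50 mM HEPES pH 7.0 with 500 μM octanoyl CoA, 1.5 μM GSSFLC-acrylodan, and either vehicle or inhibitor at the same final level as in preincubation. Reactions ran 3 h at RT in the dark, followed by RP-HPLC quantitation of octanoylated peptide.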

[3] = target: T2, mGOAT (Mus musculus, UniProt P0C7A3); test: in vitro mGOAT octanoylation activity assay; settings: side-by-side assay, mGOAT IC50 higher than hGOAT
T2 sequence (P0C7A3 1-435): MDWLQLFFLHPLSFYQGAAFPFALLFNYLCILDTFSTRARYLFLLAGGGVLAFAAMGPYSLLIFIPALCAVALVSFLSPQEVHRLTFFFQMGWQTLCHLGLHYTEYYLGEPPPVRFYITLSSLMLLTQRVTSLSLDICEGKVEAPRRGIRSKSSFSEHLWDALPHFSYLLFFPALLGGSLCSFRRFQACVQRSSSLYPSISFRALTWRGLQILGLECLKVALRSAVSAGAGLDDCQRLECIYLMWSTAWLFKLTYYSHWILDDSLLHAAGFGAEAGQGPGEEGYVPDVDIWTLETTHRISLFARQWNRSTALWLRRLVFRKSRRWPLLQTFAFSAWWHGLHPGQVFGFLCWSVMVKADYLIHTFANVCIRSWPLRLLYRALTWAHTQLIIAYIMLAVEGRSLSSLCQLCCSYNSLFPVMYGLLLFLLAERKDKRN
Method in brief: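 mGOAT and hGOAT were expressed in Sf9 insect-cell membrane fractions, which were thawed on ice and homogenised through an 18-gauge needle. About 100 μg membrane protein was preincubated 30 min at room temperature with 1 μM MAFP plus inhibitor or vehicle (DMSO or ethanol) in 50 mM HEPES pH 7.0.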

[4] = target: T1, hGOAT; test: inhibitor time dependence with hGOAT; settings: preincubation 5-60 min, 10 min reaction, 30 μM CDDO-EA
Method in brief: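 hGOAT Sf9 membranes (~100 μg protein) were first preincubated 30 min at RT with 1 μM MAFP in 50 mM HEPES pH 7.0. Inhibitor or vehicle was then added for 5, 10, 30 or 60 min before starting with 500 μM octanoyl CoA and 1.5 μM GSSFLC-acrylodan. The reaction ran only 10 min at RT in the dark, then was stopped and analysed by RP-HPLC. % activity versus vehicle and IC50 were derived per preincubation time; minimum of three measurements.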

| inhibition of hGOAT activity [1] | inhibition of hGOAT activity ([1]; at concentrations up to 100 μM) | reversibility of hGOAT inhibition [2] | Molecule | other results |
| --- | --- | --- | --- | --- |
| lack of inhibition | – | – | CC1(C)CC[C@]2(C(=O)O)CC[C@]3(C)[C@H](C(=O)C=C4[C@@]5(C)C=C(C#N)C(=O)C(C)(C)[C@@H]5CC[C@]43C)[C@@H]2C1 [Compound 5] | – |
| – | negligible inhibition | – | C[C@H]1[C@H](C)CC[C@]2(C(=O)O)CC[C@]3(C)C(=CC[C@@H]4[C@@]5(C)CC[C@H](O)C(C)(C)[C@@H]5CC[C@]43C)[C@H]12 [Compound 6, ursolic acid] | – |
| most potent inhibition of hGOAT | – | reversible hGOAT inhibition | CCNC(=O)[C@]12CCC(C)(C)C[C@H]1[C@H]1C(=O)C=C3[C@@]4(C)C=C(C#N)C(=O)C(C)(C)[C@@H]4CC[C@@]3(C)[C@]1(C)CC2 [Compound 3] | IC50 against mGOAT relative to hGOAT [3]: ~ 8 fold; time dependence of hGOAT inhibition [4]: time-dependent inhibition |
| lack of hGOAT inhibition | – | – | C[C@]12CC[C@@H]3c4ccc(O)cc4CC[C@H]3[C@@H]1CCC2=O [Compound 15, estrone] | – |
| – | – | reversible inhibition | [Dap^3]octanoyl-ghrelin (1-5)-NH2 | – |

The next lines start with the molecule.

| Molecule | inhibition of hGOAT activity [1] | inhibition of hGOAT activity ([1]; at concentrations up to 100 μM) | reversibility of hGOAT inhibition [2] | other results |
| --- | --- | --- | --- | --- |
| CC1(C)CC[C@]2(C)CC=C3[C@]4(C)CC[C@H]5C(C)(C)[C@@H](O)CC[C@]5(C)[C@H]4CC[C@@]3(C)[C@@H]2C1 [Compound 8, taraxerol] | – | fails to inhibit | – | – |
| CCN1C(=O)C=CC1=O [NEM, N-ethylmaleimide] | efficiently inhibits hGOAT | – | irreversible hGOAT inhibition | – |
| O=C1C=CCCC1 [Compound 18, cyclohexenone] | – | – | – | inhibition of hGOAT activity ([1]; at concentrations up to 1 mM): does not inhibit hGOAT activity |
| CC1(C)CC[C@]2(C(=O)O)CC[C@]3(C)C(=CC[C@@H]4[C@@]5(C)CC[C@H](O)C(C)(C)[C@@H]5CC[C@]43C)[C@@H]2C1 [Compound 7, oleanic acid] | – | negligible inhibition | – | – |
| COC(=O)[C@]12CCC(C)(C)C[C@H]1[C@H]1C(=O)C=C3[C@@]4(C)C=C(C#N)C(=O)C(C)(C)[C@@H]4CC[C@@]3(C)[C@]1(C)CC2 [Compound 2, methyl 2-cyano-3,12-dioxooleana-1,9(11)dien-28-oate] | exhibits inhibitory activity against hGOAT; also recorded: most potent inhibition of hGOAT | – | – | – |

From article PMC5319884 (Biochemistry, 2017)
